{"source": "paper PMC4080709", "about": "(Science translational medicine, 2014)", "key": {"[1]": {"experiment": "shelf-stability at ambient temperature", "type": "physicochemical"}, "[2]": {"test_system": "CDV-5804PeH", "experiment": "oral efficacy in ferrets infected intranasally with lethal CDV-5804PeH", "type": "in vivo, ferret", "how_it_was_run": "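Male and female adult European ferrets without CDV immunity, infected intranasally with 1×10⁵ TCID₅₀ CDV-5804PeH per animal (~10 LD₅₀). Dosing by gastric gavage at 50 mg/kg b.i.d. in PEG200/0.5% methylcellulose (10/90). Post-exposure arm starts 3 days post-infection and runs 14 days; controls receive vehicle. Daily clinical observation. Blood and weights taken days 0, 3, 7, 10, 14, then weekly. Survival analysed by log-rank (Mantel-Cox) test.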"}, "[3]": {"test_system": "CDV-5804PeH recombinants harboring L resistance mutations", "experiment": "dose-response inhibition of resistant CDV-5804PeH recombinants", "type": "cell-based, canine distemper virus", "how_it_was_run": "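Candidate L resistance mutations introduced singly into the CDV-5804PeH background by site-directed mutagenesis. Recombinants recovered, and mutations confirmed by RT-PCR and cDNA sequencing. Dose-response inhibition measured as cell-associated viral titres (TCID₅₀ on Vero-cSLAM cells), as mean ± SD of at least three independent experiments. Four-parameter variable-slope regression.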"}, "[4]": {"test_system": "established human and animal cell lines and primary human PBMCs", "experiment": "CytoTox96 non-radioactive cytotoxicity assay", "type": "cell-based", "how_it_was_run": "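CytoTox96 non-radioactive cytotoxicity assay; highest concentration tested 75 µM. Signal normalised to vehicle controls as %-toxicity = 100-((specific_490nm)/([…])*100). CC₅₀ derived from the mean of four replicates. Compound dissolved in DMSO. Cell lines kept at 37°C, 5% CO₂ in DMEM with 7.5% FBS.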"}, "[5]": {"details": "rat model; cited from earlier work"}, "[6]": {"target": "CDV polymerase complex (Canine distemper virus, UniProt P24658)", "sequence (P06940 whole entry)": "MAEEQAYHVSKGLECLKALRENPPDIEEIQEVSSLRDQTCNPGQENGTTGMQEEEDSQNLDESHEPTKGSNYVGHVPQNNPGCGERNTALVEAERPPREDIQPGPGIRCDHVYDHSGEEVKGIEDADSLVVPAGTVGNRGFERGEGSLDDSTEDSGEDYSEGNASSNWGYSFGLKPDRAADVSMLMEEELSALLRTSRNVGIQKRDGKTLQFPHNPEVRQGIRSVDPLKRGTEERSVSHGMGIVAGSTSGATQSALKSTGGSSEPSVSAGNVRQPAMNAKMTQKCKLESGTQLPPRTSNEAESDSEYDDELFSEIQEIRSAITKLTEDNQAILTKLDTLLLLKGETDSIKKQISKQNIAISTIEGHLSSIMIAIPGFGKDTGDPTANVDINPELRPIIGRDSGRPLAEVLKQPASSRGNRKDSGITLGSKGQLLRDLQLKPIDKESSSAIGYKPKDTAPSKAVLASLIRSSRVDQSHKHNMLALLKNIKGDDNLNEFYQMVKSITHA", "sequence (P24658 whole entry)": "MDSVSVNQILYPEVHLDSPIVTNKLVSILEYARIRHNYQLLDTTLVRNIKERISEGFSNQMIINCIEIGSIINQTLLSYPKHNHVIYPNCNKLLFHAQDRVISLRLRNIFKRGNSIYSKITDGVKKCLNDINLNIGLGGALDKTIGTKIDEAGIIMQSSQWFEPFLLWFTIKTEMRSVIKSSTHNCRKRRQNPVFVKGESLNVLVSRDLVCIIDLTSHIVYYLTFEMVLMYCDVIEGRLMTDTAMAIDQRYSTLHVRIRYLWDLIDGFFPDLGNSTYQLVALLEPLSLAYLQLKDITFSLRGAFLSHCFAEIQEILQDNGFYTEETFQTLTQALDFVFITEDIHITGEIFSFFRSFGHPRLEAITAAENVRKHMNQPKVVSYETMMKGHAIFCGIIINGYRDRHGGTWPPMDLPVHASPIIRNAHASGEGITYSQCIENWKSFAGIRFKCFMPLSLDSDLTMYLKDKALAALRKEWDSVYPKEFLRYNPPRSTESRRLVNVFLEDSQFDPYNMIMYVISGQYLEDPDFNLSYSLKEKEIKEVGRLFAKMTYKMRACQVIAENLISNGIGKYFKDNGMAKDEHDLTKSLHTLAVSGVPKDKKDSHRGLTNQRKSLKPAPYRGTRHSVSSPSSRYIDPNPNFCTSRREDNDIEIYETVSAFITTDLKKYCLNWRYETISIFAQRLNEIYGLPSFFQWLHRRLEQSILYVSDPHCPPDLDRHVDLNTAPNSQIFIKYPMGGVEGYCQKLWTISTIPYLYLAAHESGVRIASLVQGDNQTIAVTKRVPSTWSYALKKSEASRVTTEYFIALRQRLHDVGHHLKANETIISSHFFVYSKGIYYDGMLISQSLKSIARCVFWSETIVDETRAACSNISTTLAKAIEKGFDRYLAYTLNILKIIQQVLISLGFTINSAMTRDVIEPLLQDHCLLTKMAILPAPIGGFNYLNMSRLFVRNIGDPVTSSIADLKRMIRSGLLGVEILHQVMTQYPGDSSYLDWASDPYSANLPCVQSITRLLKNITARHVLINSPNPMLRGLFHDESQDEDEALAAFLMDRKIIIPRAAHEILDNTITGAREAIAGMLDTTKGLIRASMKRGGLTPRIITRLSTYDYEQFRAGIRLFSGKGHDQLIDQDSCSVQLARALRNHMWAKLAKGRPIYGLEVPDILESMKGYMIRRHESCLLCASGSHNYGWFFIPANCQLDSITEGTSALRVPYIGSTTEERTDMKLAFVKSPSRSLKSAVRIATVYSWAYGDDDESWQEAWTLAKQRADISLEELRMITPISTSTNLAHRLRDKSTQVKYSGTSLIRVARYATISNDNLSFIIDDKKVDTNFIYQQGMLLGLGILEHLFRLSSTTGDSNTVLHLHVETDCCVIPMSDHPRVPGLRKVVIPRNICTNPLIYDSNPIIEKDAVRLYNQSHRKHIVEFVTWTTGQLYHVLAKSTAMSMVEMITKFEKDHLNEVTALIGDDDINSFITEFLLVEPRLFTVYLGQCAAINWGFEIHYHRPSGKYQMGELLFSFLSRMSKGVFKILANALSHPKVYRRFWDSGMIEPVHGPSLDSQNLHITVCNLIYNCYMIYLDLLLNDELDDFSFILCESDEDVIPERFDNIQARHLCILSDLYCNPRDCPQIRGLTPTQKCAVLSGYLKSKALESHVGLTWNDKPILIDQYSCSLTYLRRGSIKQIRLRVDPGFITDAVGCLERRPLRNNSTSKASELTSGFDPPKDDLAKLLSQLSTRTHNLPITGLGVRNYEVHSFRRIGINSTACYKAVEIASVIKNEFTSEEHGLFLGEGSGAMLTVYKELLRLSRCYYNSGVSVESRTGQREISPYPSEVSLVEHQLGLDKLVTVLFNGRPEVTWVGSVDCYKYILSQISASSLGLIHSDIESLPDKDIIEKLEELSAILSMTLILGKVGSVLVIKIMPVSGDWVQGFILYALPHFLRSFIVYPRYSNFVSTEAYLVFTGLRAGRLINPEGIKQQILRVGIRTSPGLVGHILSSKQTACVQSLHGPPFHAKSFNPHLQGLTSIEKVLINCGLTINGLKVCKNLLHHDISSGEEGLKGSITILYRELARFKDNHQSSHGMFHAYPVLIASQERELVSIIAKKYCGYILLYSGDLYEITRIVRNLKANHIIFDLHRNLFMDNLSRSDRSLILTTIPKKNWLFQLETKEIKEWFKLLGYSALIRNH", "experiment": "minigenome luciferase replicon reporter assay, CDV", "type": "cell-based", "details": "10 µM highest"}, "[7]": {"experiment": "serum protein binding", "type": "in vitro ADME"}, "[8]": {"details": "cited from earlier work"}, "[9]": {"experiment": "single-dose oral PK study in ferrets", "type": "in vivo", "details": "ferret, single-dose p.o. 50 mg/kg", "how_it_was_run": "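Ferrets given a single oral dose of 50 mg/kg in PEG-200/0.5% methylcellulose (10/90) at time zero, with blood sampled at set time points afterwards. Plasma prepared from heparinised blood. Drug quantified by internal-standard, reversed-phase isocratic HPLC with positive-ion electrospray LC/MS/MS. PK parameters estimated by modelling software.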"}, "[10]": {"test_system": "MeV isolates", "experiment": "in vitro efficacy testing against a panel of MeV isolates", "type": "cell-based, measles virus", "how_it_was_run": "(§1)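 Virus yield reduction: cell-associated progeny titred by TCID₅₀. MeV is handled on Vero-hSLAM cells and CDV on Vero-cSLAM cells. Compound in DMSO. EC₅₀ from four-parameter variable-slope non-linear regression, with 95% asymmetric confidence intervals, from at least three independent experiments per virus. SI = CC₅₀/EC₅₀. MeV panel covers seven endemic genotypes; CDV strains are recombinant 5804PeH and Snyder Hill.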"}, "[11]": {"target": "RSV polymerase complex (Human respiratory syncytial virus A, UniProt P28887)", "sequence (P28887 whole entry, one chain of several)": "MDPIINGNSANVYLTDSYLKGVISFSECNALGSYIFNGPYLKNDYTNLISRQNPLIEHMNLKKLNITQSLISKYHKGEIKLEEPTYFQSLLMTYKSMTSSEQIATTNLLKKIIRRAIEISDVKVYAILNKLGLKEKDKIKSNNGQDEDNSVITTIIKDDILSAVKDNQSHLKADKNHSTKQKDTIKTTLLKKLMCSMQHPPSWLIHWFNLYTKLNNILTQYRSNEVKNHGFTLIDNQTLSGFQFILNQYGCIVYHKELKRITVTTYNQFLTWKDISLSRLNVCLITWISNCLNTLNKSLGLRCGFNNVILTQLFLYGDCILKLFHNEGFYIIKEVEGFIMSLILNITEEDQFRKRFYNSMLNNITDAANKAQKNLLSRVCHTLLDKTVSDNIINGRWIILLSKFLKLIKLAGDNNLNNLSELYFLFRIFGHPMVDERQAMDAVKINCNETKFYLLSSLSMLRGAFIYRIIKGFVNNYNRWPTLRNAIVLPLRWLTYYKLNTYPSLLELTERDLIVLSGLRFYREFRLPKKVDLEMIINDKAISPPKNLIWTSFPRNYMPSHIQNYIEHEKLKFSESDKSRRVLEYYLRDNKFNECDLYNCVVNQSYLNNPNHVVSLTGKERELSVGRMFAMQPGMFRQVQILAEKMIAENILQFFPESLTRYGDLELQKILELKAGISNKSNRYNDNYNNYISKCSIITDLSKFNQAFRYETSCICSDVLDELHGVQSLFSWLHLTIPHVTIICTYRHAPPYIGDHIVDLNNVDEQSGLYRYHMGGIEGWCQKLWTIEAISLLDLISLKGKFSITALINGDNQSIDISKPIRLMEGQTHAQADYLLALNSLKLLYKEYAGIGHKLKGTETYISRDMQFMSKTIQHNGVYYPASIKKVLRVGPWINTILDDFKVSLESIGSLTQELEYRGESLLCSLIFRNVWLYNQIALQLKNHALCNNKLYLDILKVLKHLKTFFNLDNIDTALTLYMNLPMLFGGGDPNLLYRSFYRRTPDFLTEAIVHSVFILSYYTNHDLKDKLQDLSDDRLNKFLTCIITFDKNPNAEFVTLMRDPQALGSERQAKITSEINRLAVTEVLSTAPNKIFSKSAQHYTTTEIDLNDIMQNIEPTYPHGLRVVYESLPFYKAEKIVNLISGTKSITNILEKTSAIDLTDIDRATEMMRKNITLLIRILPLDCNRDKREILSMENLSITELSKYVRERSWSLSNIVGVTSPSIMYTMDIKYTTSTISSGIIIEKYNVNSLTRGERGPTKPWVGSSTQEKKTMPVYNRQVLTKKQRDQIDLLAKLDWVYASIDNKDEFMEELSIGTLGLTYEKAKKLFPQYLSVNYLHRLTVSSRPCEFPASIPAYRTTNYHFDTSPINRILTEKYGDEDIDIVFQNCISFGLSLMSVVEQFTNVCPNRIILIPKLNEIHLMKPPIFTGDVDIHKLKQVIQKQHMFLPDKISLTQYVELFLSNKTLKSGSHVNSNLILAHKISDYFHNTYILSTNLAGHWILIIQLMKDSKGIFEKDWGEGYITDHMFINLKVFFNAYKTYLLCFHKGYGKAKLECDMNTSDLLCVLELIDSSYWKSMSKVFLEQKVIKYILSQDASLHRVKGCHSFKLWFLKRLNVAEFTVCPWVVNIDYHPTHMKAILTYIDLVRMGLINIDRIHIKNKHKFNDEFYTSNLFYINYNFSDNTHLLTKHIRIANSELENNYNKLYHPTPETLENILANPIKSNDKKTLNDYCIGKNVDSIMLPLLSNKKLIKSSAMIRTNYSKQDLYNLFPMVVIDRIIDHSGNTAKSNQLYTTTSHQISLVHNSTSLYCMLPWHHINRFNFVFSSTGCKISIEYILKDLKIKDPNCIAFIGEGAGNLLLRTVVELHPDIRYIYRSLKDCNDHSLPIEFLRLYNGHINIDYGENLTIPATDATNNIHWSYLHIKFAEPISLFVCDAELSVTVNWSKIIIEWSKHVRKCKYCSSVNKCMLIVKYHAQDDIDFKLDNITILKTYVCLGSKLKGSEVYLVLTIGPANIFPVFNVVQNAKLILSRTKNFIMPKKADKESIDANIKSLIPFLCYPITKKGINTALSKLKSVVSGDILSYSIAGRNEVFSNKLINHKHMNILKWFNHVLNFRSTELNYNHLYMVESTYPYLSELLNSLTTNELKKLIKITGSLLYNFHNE", "experiment": "minigenome luciferase replicon reporter assay, RSV", "type": "cell-based", "details": "10 µM highest"}, "[12]": {"test_system": "CDV-5804PeH and Snyder Hill isolate", "experiment": "in vitro efficacy testing against pathogenic CDV strains", "type": "cell-based, canine distemper virus", "details": "recombinant CDV-5804PeH and neuroadapted Snyder Hill isolate", "how_it_was_run": "as §1"}, "[13]": {"target": "MeV polymerase complex (Measles virus, UniProt P12576)", "experiment": "minigenome luciferase replicon reporter assay, MeV", "type": "cell-based", "details": "10 µM highest"}}, "data": [{"compound": "Cn1nc(C(F)(F)F)cc1C(=O)Nc1ccc(S(=O)(=O)N2CCCC[C@H]2CCN2CCOCC2)cc1", "note": "[ERDRP-0519]", "values": [{"measurement": "shelf-stability", "setting": "[1]", "result": "exceeded one year without loss of activity"}, {"measurement": "PBMC responsiveness (PHA-stimulated proliferation)", "setting": "[2]; PET group", "result": "only transiently impaired"}, {"measurement": "clinical signs of disease", "setting": "[2]; PET group", "result": "remained subclinical"}, {"measurement": "humoral response (neutralizing antibodies)", "setting": "[2]; PET group", "result": "strong humoral response"}, {"measurement": "signs of compound-induced toxicity", "setting": "[2]; PET group, 50 mg/kg p.o. b.i.d. for 14 days", "result": "not observed signs of compound-induced toxicity"}, {"measurement": "prolongation of survival of treated ferrets", "setting": "[2]; pre-exposure prophylaxis", "result": "up to 2 fold"}, {"measurement": "animal survival", "setting": "[2]; prophylactic dosing, 50 mg/kg p.o. b.i.d. from 24 hours pre-infection", "result": "significantly prolonged animal survival"}, {"measurement": "interferon induction levels in PBMCs", "setting": "[2]; prophylactically treated animals", "result": "low interferon induction levels"}, {"measurement": "clearance of infection", "setting": "[2]; therapeutically dosed animals, by day 28 pI", "result": "completely cleared the infection"}, {"measurement": "increase in EC90 concentration versus standard CDV-5804PeH", "setting": "[3]; CDV-5804PeH-LG835R", "result": "approximately 8 fold"}, {"measurement": "increase in EC90 concentration versus standard CDV-5804PeH", "setting": "[3]; CDV-5804PeH-LH589Y", "result": "approximately 8 fold"}, {"measurement": "increase in EC90 concentration versus standard CDV-5804PeH", "setting": "[3]; CDV-5804PeH-LH816L", "result": "approximately 8 fold"}, {"measurement": "increase in EC90 concentration versus standard CDV-5804PeH", "setting": "[3]; CDV-5804PeH-LN398D", "result": "approximately 2 fold"}, {"measurement": "increase in EC90 concentration versus standard CDV-5804PeH", "setting": "[3]; CDV-5804PeH-LT751I", "result": "> 20", "unit": "fold"}, {"measurement": "increase in EC90 concentration versus standard CDV-5804PeH", "setting": "[3]; CDV-5804PeH-LT776A", "result": "> 20", "unit": "fold"}, {"measurement": "cytotoxicity", "setting": "[4]", "result": "low cytotoxicity"}, {"measurement": "oral availability", "setting": "[5]", "result": 39, "unit": "%"}, {"measurement": "inhibition of RdRp (replicon reporter) activity", "setting": "[6]", "result": "potently inhibited"}, {"measurement": "serum protein binding", "setting": "[7]", "result": "< 95", "unit": "%"}, {"measurement": "bidirectional membrane permeability", "setting": "[8]", "result": "high"}, {"measurement": "peak plasma concentration", "setting": "[9]; PEG-200/0.5% methylcellulose (10/90)", "result": "exceeded 1,500 ng/ml"}, {"measurement": "peak plasma concentration", "setting": "[9]; converted from ng/ml", "result": "approximately 3.5 µM"}, {"measurement": "selectivity indices (SI), CC50/EC50", "setting": "[10]; against all MeV targets analyzed", "result": "> 200"}, {"measurement": "antiviral potency", "setting": "[10]; panel of MeV isolates representing clades currently endemic worldwide", "result": "nanomolar"}, {"measurement": "inhibition of RdRp (replicon reporter) activity", "setting": "[11]", "result": "not blocked"}, {"measurement": "potency reduction against CDV strains relative to MeV", "setting": "[12]", "result": "approximately 2 fold"}, {"measurement": "inhibition of RdRp (replicon reporter) activity", "setting": "[13]", "result": "potently inhibited"}]}]}
